Tests used:
Conditions in all cases: in vivo
[1] = Drug excretion in Sprague-Dawley rat assessed as radioactivity in urine at 1.71 uCi, ip measured on day 1; assay type: ADME, organism-based
Outline: (§1)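 Three male rats (250 ± 10 g), each in its own metabolic cage with diet and water ad libitum, given 40 mg/kg ³H-labelled drug (1.71 µCi) ip as 1 ml aqueous 0.26% Tween 80 suspension. Urine and feces collected at 11 h, then daily for 13 days. Feces air-dried, powdered, oxidized and counted. Tissues assayed after sacrifice on day 14.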

[2] = Drug excretion in Sprague-Dawley rat assessed as radioactivity in urine at 1.71 uCi, ip measured on day 7; assay type: ADME, organism-based; outline: as §1
[3] = Drug excretion in Sprague-Dawley rat assessed as radioactivity in feces at 1.71 uCi, ip measured on day 13; assay type: ADME, organism-based; outline: as §1
[4] = Drug excretion in Sprague-Dawley rat assessed as total radioactivity in feces at 1.71 uCi, ip; assay type: ADME; outline: as §1
[5] = Retardation factor of the compound in Sprague-Dawley rat urine at 15.6 uCi, ip using hexane-chloroform-acetic acid at 6:3:1 ratio TLC system I; assay type: physicochemical, organism-based
Outline: (§2)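 Urine from two rats (250 g) given 300 mg/kg (15.6 µCi) ip was examined by TLC, directly and before/after enzymatic hydrolysis (pH 5.8, 37°, 72 h). Standards were located by fluorescence quenching. Radioactivity was measured by scintillation counting of 0.5-cm silica gel strips scraped from the plates.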

[6] = Drug metabolism in Sprague-Dawley rat urine at 15.6 uCi, ip using hexane-chloroform-acetic acid at 6:3:1 ratio TLC system I; assay type: ADME, organism-based; outline: as §2
[7] = Drug metabolism in Sprague-Dawley rat urine assessed as hydroxylated 2-benzylpyridine at 15.6 uCi, ip by gas chromatography-mass spectrometry; assay type: ADME, organism-based
Outline: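 Two rats (250 g) dosed ip at 300 mg/kg (15.6 µCi). Urine hydrolysed at pH 5.8, 37°, 72 h with Helix pomatia glucuronidase/arylsulfatase or bovine liver β-glucuronidase. Preparative TLC in system II; the radioactive band at Rf 0.6 extracted into Et2O and silylated (bis(trimethylsilyl)acetamide/triethylamine). GLC on 3% SE-30, fractions counted, radioactive peak sent to MS.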

[8] = Drug metabolism in Sprague-Dawley rat urine at 15.6 uCi, ip using benzene-methanol at 8:2 ratio TLC system II; assay type: ADME, organism-based; outline: as §2
[9] = Drug metabolism in Sprague-Dawley rat urine at 15.6 uCi, ip using Et2O TLC system; assay type: ADME, organism-based; outline: as §2
[10] = Drug excretion in Sprague-Dawley rat assessed as radioactivity in feces at 1.71 uCi, ip measured on day 1

`CC(O)(c1cccc(Cl)c1)C(c1ccccc1)c1ccccn1` (stereo not given) showed a Drug excretion [1] of 5%, a Drug excretion [2] of less than 1% and a Drug excretion [3] of less than 1%. The Drug excretion [4] was 25%, the Rf [5] was 0.56 and the Drug metabolism [6] was “metabolite_notdetected”. For the same compound, the Drug metabolism [7] was “metabolite_detected”, the Drug metabolism [8] was “metabolite_detected” and the Drug metabolism [9] was “metabolite_detected”. The Drug excretion [10] was 7%.

Source: ChEMBL document CHEMBL3272023, “Metabolic formation and synthesis of 1-(3-chlorophenyl)-2(4-hydroxyphenyl)-1-methyl-2(2 pyridine)ethanol. A potential hypocholesteremic agent” (J Med Chem, 1976)
